Measured values taken from ChEMBL document CHEMBL2034907, “Indiosides G-K: steroidal glycosides with cytotoxic and anti-inflammatory activities from Solanum violaceum” (J Nat Prod, 2012).
Values after ≈ are worked out from the molar mass of the structure shown.

What was measured:
[1] = Antiinflammatory activity in human neutrophils assessed as inhibition of FMLP/CB-induced superoxide anion generation incubated for 5 mins prior to FMLP/CB-challenge measured after 10 mins by spectrophotometry; format: functional, cell-based; conditions: Neutrophil
Outline: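 Neutrophils isolated by dextran sedimentation and Ficoll centrifugation. Cells were given 0.5 mg/mL ferricytochrome c and 1 mM Ca2+ and equilibrated at 37 °C for 2 min. They were then exposed to drug for 5 min and to cytochalasin B (1 μg/mL) for 3 min, then activated with fMLP (100 nM) for 10 min. Read-out was SOD-inhibitable ferricytochrome c reduction at 550 nm, monitored continuously. Mean ± SEM, n = 3.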

[2] = system: Ca9-22; assay: Cytotoxicity against human Ca9-22 cells by MTT assay; format: functional, cell-based
[3] = system: MDA-MB-231; assay: Cytotoxicity against human MDA-MB-231 cells by MTT assay; format: functional, cell-based
[4] = system: A549; assay: Cytotoxicity against human A549 cells by MTT assay; format: functional, cell-based
[5] = system: MCF7; assay: Cytotoxicity against human MCF7 cells by MTT assay; format: functional, cell-based
[6] = Cytotoxicity against human Hep3B cells by MTT assay; format: functional, cell-based, Hep 3B2
[7] = system: HepG2; assay: Cytotoxicity against human HepG2 cells by MTT assay; format: functional, cell-based
[8] = Antiinflammatory activity in human neutrophils assessed as inhibition of FMLP/CB-induced elastase release incubated for 5 mins prior to FMLP/CB-challenge by spectrophotometry; format: functional, cell-based; conditions: Neutrophil
Outline: (§1)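 Neutrophils isolated from human blood by dextran sedimentation and Ficoll centrifugation, used at 6 × 10^5/mL with MeO-Suc-Ala-Ala-Pro-Val-p-nitroanilide (100 μM). Equilibrated 2 min at 37 °C, compound added for 5 min, then activated with fMLP (100 nM)/CB (0.5 μg/mL). Absorbance at 405 nm monitored continuously. Initial elastase release rate expressed as % of the fMLP/CB-activated DMSO control. PMSF positive control; mean ± SEM, n = 3.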

[9] = Cytotoxicity against human neutrophils assessed as increase in LDH level relative to control; format: cell-based; conditions: neutrophil
Outline: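 Lysed-cell reference made with 0.1% Triton X-100, 30 min at 37 °C. LDH in the cell-free medium was measured with a commercial kit. Result given as a percentage of total LDH release.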

[10] = Antiinflammatory activity in human neutrophils assessed as inhibition of FMLP/CB-induced elastase release at 10 ug/mL incubated for 5 mins prior to FMLP/CB-challenge by spectrophotometry; format: functional; conditions: Neutrophil; outline: as §1
[11] = system: Neutrophil; assay: Ratio of PMSF IC50 to compound IC50 for antiinflammatory activity assessed as inhibition of elastase release in human neutrophils; format: functional
[12] = Antiinflammatory activity in human neutrophils assessed as inhibition of FMLP/CB-induced superoxide anion generation at 10 ug/mL incubated for 5 mins prior to FMLP/CB-challenge measured after 10 mins by spectrophotometry; format: functional; conditions: Neutrophil
Outline: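 Human neutrophils isolated by dextran sedimentation and Ficoll centrifugation, supplemented with ferricytochrome c (0.5 mg/mL) and Ca2+ (1 mM). Equilibrated 2 min at 37 °C, compound added for 5 min, then cytochalasin B (1 μg/mL) for 3 min, then fMLP (100 nM) for 10 min. SOD-inhibitable ferricytochrome c reduction followed at 550 nm with stirring. Expressed as % of fMLP/CB-activated response. DPI positive control; mean ± SEM, n = 3.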

SMILES | IC50 [1] | IC50 [2] | IC50 [3] | IC50 [4] | IC50 [5] | IC50 [6] | IC50 [7] | IC50 [8] | Activity [9] | inhibition at 10 µg/mL [10] | Ratio IC50 [11] | inhibition at 10 µg/mL [12]
c1ccc2c(c1)[I+]c1ccccc1-2 [DIPHENYLENEIODONIUM] | 0.22 µg/mL | – | – | – | – | – | – | – | – | – | – | –
C/C(=C\CO)CC[C@@H]1[C@@]2(C)CC[C@H](O[C@@H]3O[C@H](CO)[C@@H](O)[C@H](O)[C@H]3O)C(C)(C)[C@@H]2CC[C@]1(C)O [TRICALYSIOSIDE U] | – | > 20 µg/mL | > 20 µg/mL | > 20 µg/mL | > 20 µg/mL | > 20 µg/mL | > 20 µg/mL | – | – | – | – | –
C[C@H]1CC[C@]2(OC1)O[C@H]1C[C@H]3[C@@H]4CC=C5C[C@@H](O[C@@H]6O[C@H](CO)[C@@H](O[C@@H]7O[C@@H](C)[C@H](O)[C@@H](O)[C@H]7O)[C@H](O)[C@H]6O[C@@H]6O[C@@H](C)[C@H](O)[C@@H](O)[C@H]6O)CC[C@]5(C)[C@H]4CC[C@]3(C)[C@H]1[C@H]2C [BORASSOSIDE E] | 0.62 µg/mL (≈ 0.713 µM) | 2.33 µg/mL (≈ 2.68 µM) | 2.75 µg/mL (≈ 3.16 µM) | 2.34 µg/mL (≈ 2.69 µM) | 2.61 µg/mL (≈ 3 µM) | 2.03 µg/mL (≈ 2.34 µM) | 1.83 µg/mL (≈ 2.11 µM) | 111 µg/mL (≈ 128 µM) | Toxic | – | – | –
C[C@H]1CC[C@@]2(OC1)O[C@H]1C[C@H]3[C@@H]4CC[C@H]5C[C@@H](O[C@@H]6O[C@H](CO)[C@@H](O[C@@H]7O[C@@H](C)[C@H](O)[C@@H](O)[C@H]7O)[C@H](O)[C@H]6O[C@@H]6O[C@@H](C)[C@H](O)[C@@H](O)[C@H]6O)CC[C@]5(C)[C@H]4CC[C@]3(C)[C@H]1[C@@H]2C | 2.84 µg/mL (≈ 3.26 µM) | 6.76 µg/mL (≈ 7.76 µM) | 8.04 µg/mL (≈ 9.23 µM) | 7.27 µg/mL (≈ 8.35 µM) | 11.6 µg/mL (≈ 13.3 µM) | 3.32 µg/mL (≈ 3.81 µM) | 5.33 µg/mL (≈ 6.12 µM) | – | Toxic | 38.9% | – | –
C[C@H]1CC[C@@]2(OC1)O[C@H]1C[C@H]3[C@@H]4CC=C5C[C@@H](O[C@@H]6O[C@H](CO)[C@@H](O[C@@H]7O[C@@H](C)[C@H](O)[C@@H](O)[C@H]7O)[C@H](O)[C@H]6O[C@@H]6O[C@@H](C)[C@H](O)[C@@H](O)[C@H]6O)CC[C@]5(C)[C@H]4CC[C@]3(C)[C@H]1[C@@H]2C | 1.62 µg/mL (≈ 1.86 µM) | 3.77 µg/mL (≈ 4.34 µM) | 5.84 µg/mL (≈ 6.72 µM) | 4.09 µg/mL (≈ 4.71 µM) | 8.84 µg/mL (≈ 10.2 µM) | 2.87 µg/mL (≈ 3.3 µM) | 6.44 µg/mL (≈ 7.41 µM) | 4.04 µg/mL (≈ 4.65 µM) | Toxic | – | 5 | –
CC[C@H](CC[C@@H](C)[C@H]1CC[C@H]2[C@@H]3C(O)C=C4C[C@@H](O[C@@H]5O[C@H](CO)[C@@H](O)[C@H](O)[C@H]5O)CC[C@]4(C)[C@H]3CC[C@]12C)C(C)C (some centres not stated) | – | > 20 µg/mL | > 20 µg/mL | > 20 µg/mL | > 20 µg/mL | > 20 µg/mL | > 20 µg/mL | – | – | – | – | –
C[C@H]1CC[C@@]2(OC1)O[C@H]1C[C@H]3[C@@H]4CC=C5C[C@@H](O[C@@H]6O[C@H](CO)[C@@H](O)[C@H](O)[C@H]6O[C@@H]6O[C@@H](C)[C@H](O)[C@@H](O)[C@H]6O)CC[C@]5(C)[C@H]4CC[C@]3(C)[C@H]1[C@@H]2C | – | 4.51 µg/mL (≈ 6.24 µM) | 7.25 µg/mL (≈ 10 µM) | 4.26 µg/mL (≈ 5.89 µM) | 5.84 µg/mL (≈ 8.08 µM) | 6.98 µg/mL (≈ 9.66 µM) | 6.48 µg/mL (≈ 8.96 µM) | – | – | – | – | –
COc1cccc2c1C(=O)c1c(O)c3c(c(O)c1C2=O)C[C@@](O)(C(=O)CO)C[C@@H]3O[C@H]1C[C@H](N)[C@H](O)[C@H](C)O1 [DOXORUBICIN] | – | 0.31 µg/mL (≈ 0.57 µM) | 1.39 µg/mL (≈ 2.56 µM) | 1.4 µg/mL (≈ 2.58 µM) | 0.8 µg/mL (≈ 1.47 µM) | 1.31 µg/mL (≈ 2.41 µM) | – | – | – | – | – | –
O=S(=O)(F)Cc1ccccc1 [PHENYLMETHYLSULFONYLFLUORIDE] | – | – | – | – | – | – | – | 22.8 µg/mL (≈ 131 µM) | – | – | – | –
O=C(/C=C/c1ccc(O)cc1)NCCc1ccc(O)cc1 [N-P-COUMAROYL TYRAMINE] | – | 12.3 µg/mL (≈ 43.3 µM) | > 20 µg/mL | 15.2 µg/mL (≈ 53.7 µM) | > 20 µg/mL | 11.2 µg/mL (≈ 39.6 µM) | 9.57 µg/mL (≈ 33.8 µM) | – | Non-toxic | -0.17% | – | 23.2%
C[C@H]1CC[C@]2(OC1)O[C@H]1C[C@H]3[C@@H]4CC=C5C[C@@H](O[C@@H]6O[C@H](CO)[C@@H](O)[C@H](O)[C@H]6O[C@@H]6O[C@@H](C)[C@H](O)[C@@H](O)[C@H]6O)CC[C@]5(C)[C@H]4CC[C@]3(C)[C@H]1[C@H]2C | – | 2.95 µg/mL (≈ 4.08 µM) | 6.12 µg/mL (≈ 8.47 µM) | 3.09 µg/mL (≈ 4.27 µM) | 4.78 µg/mL (≈ 6.61 µM) | 2.95 µg/mL (≈ 4.08 µM) | 2.22 µg/mL (≈ 3.07 µM) | – | – | – | – | –
C[C@@H]1CC[C@]2(OC1)O[C@H]1C[C@H]3[C@@H]4CC=C5C[C@@H](O[C@@H]6O[C@H](CO)[C@@H](O[C@@H]7O[C@@H](C)[C@H](O)[C@@H](O)[C@H]7O)[C@H](O)[C@H]6O)CC[C@]5(C)[C@H]4CC[C@]3(C)[C@H]1[C@H]2C [BORASSOSIDE D] | – | > 20 µg/mL | > 20 µg/mL | > 20 µg/mL | > 20 µg/mL | > 20 µg/mL | > 20 µg/mL | – | – | – | – | –
CC[C@H](CC[C@@H](C)[C@H]1CC[C@H]2[C@@H]3CC=C4C[C@@H](O[C@@H]5O[C@H](CO)[C@@H](O)[C@H](O)[C@H]5O)CC[C@]4(C)[C@H]3CC[C@]12C)C(C)C [SITOGLUSIDE] | – | > 20 µg/mL | > 20 µg/mL | > 20 µg/mL | > 20 µg/mL | > 20 µg/mL | > 20 µg/mL | – | – | 1.58% | – | 24.9%
